pEC50, pIC50, pKi: −log10 of the molar value.
Tests used:
Mu-type opioid receptor [1] = target: T1, Mu-type opioid receptor (Rattus norvegicus, UniProt P33535); assay: Agonist activity at mu opioid receptor in rat brain membranes assessed as stimulation of [35S]GTPgammaS binding after 60 mins in presence of GDP; assay type: functional, cell membranes; settings: for pEC50: read-out: EC50; for EC50: read-out: pEC50 (converted)
[2] = target: Kappa-type opioid receptor (Cavia porcellus, UniProt P41144); assay: Displacement of [3H]-U69,593 from kappa opioid receptor in guinea pig brain membranes after 2 hrs by liquid scintillation counting analysis; assay type: cell membranes, Membrane
Kappa-type opioid receptor, sequence (P41144 whole entry): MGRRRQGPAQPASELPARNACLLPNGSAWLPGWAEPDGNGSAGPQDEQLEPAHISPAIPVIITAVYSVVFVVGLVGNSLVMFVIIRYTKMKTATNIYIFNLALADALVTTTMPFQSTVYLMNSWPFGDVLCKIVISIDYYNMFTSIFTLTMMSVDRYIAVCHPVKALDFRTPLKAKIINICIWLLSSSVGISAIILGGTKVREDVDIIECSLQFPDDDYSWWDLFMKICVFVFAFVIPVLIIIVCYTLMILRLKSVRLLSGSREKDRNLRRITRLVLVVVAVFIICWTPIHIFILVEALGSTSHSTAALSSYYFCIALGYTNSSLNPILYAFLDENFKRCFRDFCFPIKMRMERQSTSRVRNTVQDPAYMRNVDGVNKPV
Summary of the method: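 Guinea pig brain membranes incubated 2 h at 0 °C with 0.80 nM [3H]U69,593 plus competitor. IC50 taken from log-dose displacement curves.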

[3] = target: Delta-type opioid receptor (Rattus norvegicus, UniProt P33533); assay: Displacement of [3H]-DIDI from delta opioid receptor in Wistar rat brain membranes after 45 mins by liquid scintillation counting analysis; assay type: cell membranes, Membrane
Delta-type opioid receptor, sequence (P33533 whole entry): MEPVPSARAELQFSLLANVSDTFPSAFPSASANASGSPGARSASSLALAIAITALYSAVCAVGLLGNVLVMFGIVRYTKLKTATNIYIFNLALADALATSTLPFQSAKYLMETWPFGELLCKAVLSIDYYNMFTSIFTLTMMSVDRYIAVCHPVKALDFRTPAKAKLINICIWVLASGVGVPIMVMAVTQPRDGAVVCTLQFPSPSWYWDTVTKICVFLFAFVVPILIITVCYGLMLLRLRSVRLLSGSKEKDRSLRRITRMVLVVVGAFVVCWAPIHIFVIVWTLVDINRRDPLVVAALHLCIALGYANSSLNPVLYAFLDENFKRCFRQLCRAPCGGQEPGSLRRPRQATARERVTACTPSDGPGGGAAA

Rattus norvegicus = organism: Rattus norvegicus; assay: Selectivity ratio of Ki for delta opioid receptor in Wistar rat brain membranes to Ki for mu opioid receptor in Wistar rat brain membranes; assay type: cell membranes; settings: Membrane
Mu-type opioid receptor [4] = target: T1, Mu-type opioid receptor; assay: Displacement of [3H]-DAMGO from mu opioid receptor in Wistar rat brain membranes after 45 mins by liquid scintillation counting analysis; assay type: cell membranes, Membrane
Mu-type opioid receptor [5] = target: Mu-type opioid receptor (Cavia porcellus, UniProt P97266); assay: Agonist activity at mu opioid receptor in guinea pig ileum; assay type: tissue-based
Mu-type opioid receptor (Cavia porcellus, UniProt P97266), sequence (P97266 whole entry): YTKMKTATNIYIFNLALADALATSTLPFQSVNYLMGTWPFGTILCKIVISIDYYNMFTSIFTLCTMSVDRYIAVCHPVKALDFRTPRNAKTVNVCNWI
Summary of the method: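 Isolated guinea pig ileum (MOR) and mouse vas deferens (DOR) bioassays; Leu-enkephalin dose-response curve run as standard on each preparation, test IC50 values normalized to it.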

T1 sequence (P33535 whole entry): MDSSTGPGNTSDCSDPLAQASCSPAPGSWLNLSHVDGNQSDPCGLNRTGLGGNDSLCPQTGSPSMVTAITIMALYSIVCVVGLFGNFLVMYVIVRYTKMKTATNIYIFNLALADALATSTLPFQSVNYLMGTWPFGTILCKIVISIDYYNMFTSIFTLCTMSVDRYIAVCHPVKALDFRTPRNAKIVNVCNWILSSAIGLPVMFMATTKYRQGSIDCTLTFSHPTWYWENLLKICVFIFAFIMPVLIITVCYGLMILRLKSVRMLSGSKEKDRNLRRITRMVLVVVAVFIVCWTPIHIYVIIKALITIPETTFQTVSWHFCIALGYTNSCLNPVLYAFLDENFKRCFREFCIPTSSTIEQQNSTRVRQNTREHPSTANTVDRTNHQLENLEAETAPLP

| Compound | pEC50 (Mu-type opioid receptor [1]) | EC50 (Mu-type opioid receptor [1]) [nM] | pKi [2] | pIC50 [3] | pKi [3] | Ratio Ki (Rattus norvegicus) | pIC50 (Mu-type opioid receptor [4]) | pKi (Mu-type opioid receptor [4]) | pIC50 (Mu-type opioid receptor [5]) |
| --- | --- | --- | --- | --- | --- | --- | --- | --- | --- |
| CC(C)C[C@@H]1NC(=O)[C@H](Cc2ccccc2)NC(=O)CNC(=O)[C@H](NC(=O)[C@@H](N)Cc2ccc(O)cc2)CCCN/C(N(C)C)=N\CCC[C@@H](C(N)=O)NC1=O | 5.82 | 1550 | < 6.30 | 6.71 | 6.84 | 10.2 | 7.71 | 7.84 |  |
| CN(C)/C1=N/C[C@@H](C(N)=O)NC(=O)[C@H](Cc2ccccc2)NC(=O)CNC(=O)[C@H](NC(=O)[C@@H](N)Cc2ccc(O)cc2)CN1 | 5.74 |  |  |  |  |  |  |  |  |
| CC(C)C[C@@H]1NC(=O)[C@H](Cc2ccccc2)NC(=O)CNC(=O)[C@H](NC(=O)[C@@H](N)Cc2ccc(O)cc2)CCCN/C(N2CCCC2)=N\CCC[C@@H](C(N)=O)NC1=O | 5.10 | 8130 |  | 6.08 | 6.20 | 3.6 | 6.63 | 6.76 |  |
| CN/C1=N/C[C@@H](C(N)=O)NC(=O)[C@H](Cc2ccccc2)NC(=O)CNC(=O)[C@H](NC(=O)[C@@H](N)Cc2ccc(O)cc2)CN1 (stereo in doubt; 10b) |  | 1620 |  |  |  |  |  |  |  |
| CC(C)C[C@@H]1NC(=O)[C@H](Cc2ccccc2)NC(=O)CNC(=O)[C@H](NC(=O)[C@@H](N)Cc2ccc(O)cc2)CCCNC(=S)NCCC[C@@H](C(N)=O)NC1=O | 6.23 | 603 |  | 7.01 | 7.12 | 8.3 | 7.91 | 8.04 |  |
| NC(=O)[C@@H]1C/N=C(/N2CCCC2)NC[C@@H](NC(=O)[C@@H](N)Cc2ccc(O)cc2)C(=O)NCC(=O)N[C@@H](Cc2ccccc2)C(=O)N1 (stereo in doubt; 13a) |  | 1070 | < 6.30 |  |  |  |  |  |  |
| NC(=O)[C@@H]1C/N=C(/N2CCCC2)NC[C@@H](NC(=O)[C@@H](N)Cc2ccc(O)cc2)C(=O)NCC(=O)N[C@@H](Cc2ccccc2)C(=O)N1 (stereo in doubt; 13b) |  | 2820 | < 6.30 |  |  |  |  |  |  |
| NC(=O)[C@@H]1C/N=C(/N2CCCCC2)NC[C@@H](NC(=O)[C@@H](N)Cc2ccc(O)cc2)C(=O)NCC(=O)N[C@@H](Cc2ccccc2)C(=O)N1 (stereo in doubt; 14b) |  | 4170 |  | 5.31 |  |  |  |  |  |
| NC(=O)[C@@H]1C/N=C(/N2CCCCC2)NC[C@@H](NC(=O)[C@@H](N)Cc2ccc(O)cc2)C(=O)NCC(=O)N[C@@H](Cc2ccccc2)C(=O)N1 (stereo in doubt; 14a) |  | 1450 |  |  |  |  |  |  | 6.40 |
| CS/C1=N/CCC[C@@H](C(N)=O)NC(=O)[C@H](CC(C)C)NC(=O)[C@H](Cc2ccccc2)NC(=O)CNC(=O)[C@H](NC(=O)[C@@H](N)Cc2ccc(O)cc2)CCCN1 | 6.19 | 661 |  | 6.60 | 6.72 | 9.1 | 7.54 | 7.68 |  |
| CC(C)C[C@@H]1NC(=O)[C@H](Cc2ccccc2)NC(=O)CNC(=O)[C@H](NC(=O)[C@@H](N)Cc2ccc(O)cc2)CCCN/C(N)=N\CCC[C@@H](C(N)=O)NC1=O | 5.52 |  | < 6.30 | 6.84 | 6.97 | 5.9 | 7.60 | 7.74 |  |
| NC(=O)[C@@H]1C/N=C(/N2CCCC2)NC[C@@H](NC(=O)[C@@H](N)Cc2ccc(O)cc2)C(=O)NCC(=O)N[C@@H](Cc2ccccc2)C(=O)N1 (stereo in doubt; 13c) |  | 4790 | < 6.30 |  |  |  |  |  |  |
| NC(=O)[C@@H]1CNC(=S)NC[C@@H](NC(=O)[C@@H](N)Cc2ccc(O)cc2)C(=O)NCC(=O)N[C@@H](Cc2ccccc2)C(=O)N1 (stereo in doubt; 7a) |  |  |  |  |  |  |  |  | 8.75 |
| NC(=O)[C@@H]1C/N=C(/N2CCCCC2)NC[C@@H](NC(=O)[C@@H](N)Cc2ccc(O)cc2)C(=O)NCC(=O)N[C@@H](Cc2ccccc2)C(=O)N1 (stereo in doubt; 14c) |  | 7590 |  |  | 5.46 |  |  |  |  |
| CN/C1=N/C[C@@H](C(N)=O)NC(=O)[C@H](Cc2ccccc2)NC(=O)CNC(=O)[C@H](NC(=O)[C@@H](N)Cc2ccc(O)cc2)CN1 (stereo in doubt; 10a) |  | 282 |  |  |  |  |  |  |  |
| C/N=C1/NCCC[C@@H](C(N)=O)NC(=O)[C@H](CC(C)C)NC(=O)[C@H](Cc2ccccc2)NC(=O)CNC(=O)[C@H](NC(=O)[C@@H](N)Cc2ccc(O)cc2)CCCN1 | 5.91 |  | < 6.52 | 6.61 | 6.73 | 10.3 | 7.62 | 7.75 |  |
